Reference: ChEMBL document CHEMBL2439948, “Discovery of DF-461, a Potent Squalene Synthase Inhibitor” (ACS Med Chem Lett, 2013)
Calls of active or inactive are those of the source. No cut-off for these calls is given here.

How the values were obtained:
Rattus norvegicus [1] = test: Inhibition of cholesterol synthesis in po dosed Wistar rat administered as single dose prior to [14C]mevalonolactone injection measured after 7 hrs by liquid scintillation counting; type: functional
marmosets [2] = test: Reduction in triglyceride level in marmosets at 30 mg/kg/day, po for 7 days; type: functional, Callitrichinae sp.; design: scale not given: the % may be the effect or the level left
How it was run: (§1)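 Marmosets dosed orally at 30 mg/kg/day for 7 days. Plasma total, non-HDL and HDL cholesterol and triglyceride reported as mean percentage change from each animal's initial values (n = 7, 8). Significance was tested against initial values.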

marmosets [3] = test: Reduction in HDL cholesterol level in marmosets at 30 mg/kg/day, po for 7 days; type: functional, Callitrichinae sp.; design: scale not given: the % may be the effect or the level left; how it was run: as §1
marmosets [4] = test: Reduction in non-HDL cholesterol level in marmosets at 30 mg/kg/day, po for 7 days; type: functional, Callitrichinae sp.; design: scale not given: the % may be the effect or the level left; how it was run: as §1
marmosets [5] = test: Reduction in total cholesterol level in marmosets at 30 mg/kg/day, po for 7 days; type: functional, Callitrichinae sp.; design: scale not given: the % may be the effect or the level left; how it was run: as §1
Rattus norvegicus [6] = test: Inhibition of cholesterol synthesis in Wistar rat at 1 mg/kg, po administered as single dose prior to [14C]mevalonolactone injection measured after 7 hrs by liquid scintillation counting; type: functional
How it was run: (§2)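 Rats given a single oral dose of 1 mg/kg; hepatic cholesterol synthesis inhibition (%) determined at 1, 4 and 7 h after dosing.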

Rattus norvegicus [7] = test: Inhibition of cholesterol synthesis in Wistar rat at 1 mg/kg, po administered as single dose prior to [14C]mevalonolactone injection measured after 4 hrs by liquid scintillation counting; type: functional; how it was run: as §2
Rattus norvegicus [8] = test: Inhibition of cholesterol synthesis in Wistar rat at 1 mg/kg, po administered as single dose prior to [14C]mevalonolactone injection measured after 1 hr by liquid scintillation counting; type: functional; how it was run: as §2
Hepatocyte = test: Inhibition of cholesterol synthesis in rat hepatocytes assessed as formation of cholesterol using [14C]mevalonolactone as substrate after 1 hr by liquid scintillation counting; type: functional, cell-based
Squalene synthase = biological target: T1, Squalene synthase (Rattus norvegicus, UniProt Q02769); test: Inhibition of rat hepatic microsomal squalene synthase using [3H]FPP as substrate after by scintillation spectrophotometry
T1 sequence (Q02769 whole entry): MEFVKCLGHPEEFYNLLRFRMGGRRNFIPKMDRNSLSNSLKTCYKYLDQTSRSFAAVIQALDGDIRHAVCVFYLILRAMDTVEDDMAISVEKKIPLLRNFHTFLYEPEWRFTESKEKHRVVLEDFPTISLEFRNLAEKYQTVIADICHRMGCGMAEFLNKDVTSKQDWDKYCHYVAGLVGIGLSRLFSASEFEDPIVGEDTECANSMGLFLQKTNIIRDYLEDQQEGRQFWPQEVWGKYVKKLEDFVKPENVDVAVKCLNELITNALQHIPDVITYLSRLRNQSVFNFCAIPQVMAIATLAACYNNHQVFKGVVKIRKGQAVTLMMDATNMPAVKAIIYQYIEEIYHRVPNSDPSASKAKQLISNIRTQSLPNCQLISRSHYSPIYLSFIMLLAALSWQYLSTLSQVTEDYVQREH

[9] = Lipophilicity, log D of the compound at pH 7.4; type: physicochemical; conditions: buffer
Rattus norvegicus [10] = test: Inhibition of cholesterol synthesis in Wistar rat at 3 mg/kg, po administered as single dose prior to [14C]mevalonolactone injection measured after 1 hr by liquid scintillation counting
Rattus norvegicus [11] = test: Inhibition of cholesterol synthesis in Wistar rat at 3 mg/kg, po in presence of [14C]acetic acid; type: functional, organism-based; design: dose 3 mg/kg
How it was run: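 Rats given a single 3 mg/kg oral dose; hepatic cholesterol synthesis inhibition expressed as % at 1 h post-dose.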

Rattus norvegicus [12] = test: Drug uptake in rats liver assessed per gram of tissue at 3 mg/kg, po administered as single dose measured at 1 hr
Rattus norvegicus [13] = test: Partition co-efficient, Kp in rats liver assessed per gram of tissue at 3 mg/kg, po administered as single dose measured at 1 hr

Row | Compound | ED50 (Rattus norvegicus [1]) [mg/kg] | Activity (marmosets [2]) [%] | Activity (marmosets [3]) [%] | Activity (marmosets [4]) [%] | Activity (marmosets [5]) [%] | inhibition in vivo at 1 mg/kg (Rattus norvegicus [6]) [%] | inhibition in vivo at 1 mg/kg (Rattus norvegicus [7]) [%] | inhibition in vivo at 1 mg/kg (Rattus norvegicus [8]) [%] | IC50 (Hepatocyte) [µM] | IC50 (Squalene synthase) [µM] | logD [9] | inhibition in vivo at 3 mg/kg (Rattus norvegicus [10]) [%] | inhibition (Rattus norvegicus [11]) | concentration at 1 h (Rattus norvegicus [12]) [ng/g] | Kp at 1 h (Rattus norvegicus [13])
1 | COc1cccc([C@H]2O[C@H](CC(=O)N3CCC(CC(=O)O)CC3)C(=O)N(CC(C)(C)COC(C)=O)c3ccc(Cl)cc32)c1OC [LAPAQUISTAT ACETATE] | 3.8 | 25 | 10 | 19 | 17 | – | – | – | – | – | – | – | – | – | –
2 | COc1cccc([C@H]2O[C@H](CC(=O)O)c3nnc(C(F)(F)F)n3-c3ccc(Cl)cc32)c1OC(F)(F)F | – | – | – | – | – | 48 | 67 | 77 | 0.028 | 0.0007 | – | – | – | – | –
3 | COc1cccc([C@H]2O[C@H](CCn3cc(C(=O)O)cn3)c3nnc(C)n3-c3ccc(Cl)cc32)c1OC (relative stereo) | – | – | – | – | – | – | – | – | 0.29 | 0.036 | -0.4 | 30 | – | – | –
4 | COc1cccc([C@H]2O[C@H](CCn3cc(C(=O)O)cn3)c3nnc(C(F)(F)F)n3-c3ccc(Cl)cc32)c1OC (relative stereo) | – | – | – | – | – | – | – | – | 0.13 | 0.0032 | 0.83 | 71 | – | – | –
5 | COc1cccc([C@H]2O[C@H](CCn3cc(C(=O)O)cn3)c3nnc(C(C)C)n3-c3ccc(Cl)cc32)c1OC (relative stereo) | – | – | – | – | – | – | – | – | 0.091 | 0.011 | 0.37 | 15 | – | – | –
6 | CC(C)c1c(C(=O)Nc2ccccc2)c(-c2ccccc2)c(-c2ccc(F)cc2)n1CC[C@@H](O)C[C@@H](O)CC(=O)O | – | – | – | – | – | – | – | – | – | – | – | – | Active | – | –
7 | CCc1c(OC)cccc1[C@H]1O[C@H](CC(=O)O)c2nnc(C(F)(F)F)n2-c2ccc(Cl)cc21 | – | – | – | – | – | 21 | 57 | 76 | 0.018 | 0.00036 | – | – | – | – | –
8 | COc1cccc([C@H]2O[C@H](CC(=O)O)c3nnc(C(F)(F)F)n3-c3ccc(Cl)cc32)c1Cl | 0.11 | 24 | 16 | 53 | 39 | 55 | 77 | 93 | 0.019 | 0.0011 | – | – | Active | – | –
9 | COc1cccc([C@H]2O[C@H](CCn3cc(C(=O)O)cn3)c3nnc(CF)n3-c3ccc(Cl)cc32)c1OC (relative stereo) | – | – | – | – | – | – | – | – | 0.077 | 0.006 | – | 48 | – | – | –
10 | COc1cccc([C@H]2O[C@H](CC(=O)O)c3nnc(C(F)(F)F)n3-c3ccc(Cl)cc32)c1OC | – | 29 | 3 | 44 | 29 | 45 | 78 | 88 | 0.038 | 0.0016 | – | – | – | 1040 | 66
11 | COc1cccc([C@H]2O[C@H](CC(=O)O)c3nnc(C(F)(F)F)n3-c3ccc(Cl)cc32)c1C | – | 34 | 8 | 42 | 32 | 45 | 69 | 87 | 0.046 | 0.00085 | – | – | – | – | –
